Test results: PubChem BioAssay
Records with an inconclusive call do not appear.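 Rule for the calls, unless noted: active = inhibition over a set limit, the all-compound mean plus 3 SD, in both replicate runs; inconclusive = over that limit in just one replicate run; inactive = at or under that limit in both runs.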

What was measured:
[1] = S. cerevisiae growth inhibition in permissive medium (OD615), pilot counter-assay for S. cerevisiae lifespan shortening project, permissive growth control (AID 705;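 active = growth inhibition above 25% in both replicates, a cutoff set 3 SD above the mean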); details: OD615, 24 h, at 10 µM, active compounds read high
Procedure, shortened: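 System: engineered DeaD yeast; Medium: permissive raffinose/galactose medium; Compound dosing: 10 µM single dose, 0.25% DMSO; Incubation: 4 h cell pre-growth, 24 h exposure at 30 °C; Technique: OD at 615 nm; Evaluation: growth inhibition from lowered OD615 after 24 h.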

[2] = S. cerevisiae growth inhibition in restrictive medium, OD615, pilot screen, restrictive growth control, yeast lifespan reduction project (AID 706;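 active = growth inhibition above a set limit, 3 SD over mean compound inhibition, in both replicates, cut at about 43% in these data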;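 note: modified DeaD lifespan yeast strain shifted to restrictive glucose medium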); details: OD615, 48 h, at 10 µM, active compounds read high
Procedure, shortened: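 Material: modified S. cerevisiae; buffer or medium: CSMM-D glucose medium; doses: one concentration, 10 µM final, 0.25% DMSO; incubation: 48 h compound exposure at 30 °C; detection: optical density at 615 nm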

[3] = doxorubicin toxicity protection in MRP-1 cells – H69AR cells, CellTiter-Glo, duplicate, MRP-1 activator project, pilot screen (AID 807;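 active = viability increase at or above a cutoff of the median across tested compounds plus 3 SD, cut at about 8.5% in these data, passing the limit was not always enough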;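 note: compound pretreatment 18-22 h then 72 h combined with doxorubicin; 0% = doxorubicin alone and 100% = vehicle without doxorubicin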); details: H69AR viability with doxorubicin, CellTiter-Glo luminescence; at 10 µM; active compounds read high
[4] = viability of HCT116 without oncogenic beta-catenin – human colon tumor cells, pilot screen (AID 823;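 active = cell viability at or below a set limit in both duplicate runs, the limit being the all-compound median minus 4 SD, cut at about 23% in these data, passing the limit was not always enough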;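 note: 0% = wells killed by 20 µM Hyamine and 100% = untreated DMSO cell wells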); details: HCT116 beta-catenin knockout viability, CellTiter-Glo, 60 h; at 10 µM; active compounds read low
[5] = viability of PTEN-null HCT116 cells – cell-based, HCT116 clonal line, CellTiter-Glo, pilot screen (AID 824;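 active = viability at or below 27.92% in each of two runs, the all-compound median minus 4 SD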;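 note: 0% = 20 µM Hyamine control and 100% = vehicle cell control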); details: HCT116 PTEN-deleted viability, 60 h, at 10 µM, active compounds read low
[6] = RAM pathway blockade in budding yeast – dse1pr::URA3 reporter, 5-FOA selection, pilot screen (AID 869);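 note: 0% = DMSO wells with no growth and 100% = 10 µM 1-NA-PP1 with full growth; RAM network block rescues cells from 5-FOA so hits raise OD615 growth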; details: S. cerevisiae dse1pr::URA3 5-FOA growth, OD615, 2 d; at 10 µM; active compounds read high; strain carries analog-sensitive mutant Cbk1 kinase
[7] = RAM signaling pathway blockade in yeast – S. cerevisiae, Pdr1DBD-CYC8 efflux-inhibited sensitized strain, primary screen (AID 1298;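 active = RAM network inhibition above 8.4% in each of two replicates, 3 SD over the compound average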;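 note: 0% = DMSO untreated cells without growth and 100% = 10 µM 1-NA-PP1 full growth; higher means more yeast growth rescued from 5-FOA killing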); details: S. cerevisiae cbk1-as DSE1-URA3 strain, 5-FOA growth OD615, 2 d; at 50 µM; active compounds read high

Cc1cc(C)n(-c2ncnc3sc4c(c23)CC(C)CC4)n1 (configuration not stated)
inactive: growth inhibition [1] -1.99% | growth inhibition [2] 6.4% | viability increase [3] -0.82% | viability [4] 89.7% | viability [5] 90.7% | inhibition [6] 1.6% | RAM network inhibition [7] 0.87%

Cc1cc(-n2nc(C)cc2C)nc(NS(=O)(=O)c2ccccc2)n1
inactive: growth inhibition [1] -11.4% | growth inhibition [2] -20.8% | viability increase [3] -2.09% | viability [4] 94.8% | viability [5] 94.3% | inhibition [6] 2.98% | RAM network inhibition [7] 4.2%

O=C(CN1CCN(C2CCCCC2)CC1)Nc1ccccc1N1CCCCC1
inactive: growth inhibition [1] -12.3% | growth inhibition [2] -31.2% | viability increase [3] -4.35% | viability [4] 71.5% | viability [5] 77.7% | inhibition [6] 0.16% | RAM network inhibition [7] 5.95%

CCCc1nnc(NC(=O)CC(=O)OCC)s1
inactive: growth inhibition [1] 6.47% | growth inhibition [2] -8.03% | viability increase [3] -1.07% | viability [4] 97% | viability [5] 93.1% | inhibition [6] 0.96% | RAM network inhibition [7] -0.11%

CCCCC(=O)Nc1ncc2c(n1)CC(C)(C)CC2=O
inactive: growth inhibition [1] -7.95% | growth inhibition [2] -5.04% | viability increase [3] -2.35% | viability [4] 96.1% | viability [5] 98.2% | inhibition [6] 2.94% | RAM network inhibition [7] 1.03%

COc1cccc(C(=O)NCC(c2cccnc2)N2CCN(c3ccccc3OC)CC2)c1 (configuration not stated)
inactive: growth inhibition [1] 1.37% | growth inhibition [2] -13.1% | viability increase [3] -2.58% | viability [4] 84.3% | viability [5] 78% | inhibition [6] 1.87% | RAM network inhibition [7] 1.46%

O=C1c2ccccc2C(O)N1CCN1CCOCC1 (configuration not stated)
inactive: growth inhibition [1] -0.105% | growth inhibition [2] -6.41% | viability increase [3] -1.24% | viability [4] 94.5% | viability [5] 101% | inhibition [6] 2.64% | RAM network inhibition [7] 1.95%

Cc1nc2cc(C(=O)O)ccc2n1-c1ccccc1
inactive: growth inhibition [1] -11.5% | growth inhibition [2] -0.12% | viability increase [3] -2.1% | viability [4] 109% | viability [5] 94.8% | inhibition [6] 1.99% | RAM network inhibition [7] 1.31%

O=C(Cn1cc2c(n1)CCCC2)NCc1cccs1
inactive: growth inhibition [1] -4.03% | growth inhibition [2] -3.48% | viability increase [3] -0.37% | viability [4] 105% | viability [5] 93% | inhibition [6] 1.2% | RAM network inhibition [7] 0.81%

Cc1c(Nc2nc3ccccc3nc2N2CCN(c3ccccc3)CC2)c(=O)n(-c2ccccc2)n1C
inactive: growth inhibition [1] -2.84% | growth inhibition [2] -9.73% | viability increase [3] -4.8% | viability [4] 69% | viability [5] 70.6% | inhibition [6] 0.73% | RAM network inhibition [7] 5.41%

Cc1n[nH]c(C)c1S(=O)(=O)N(CC(=O)Nc1ccc2c(c1)OCCO2)c1ccc(C(C)C)cc1
inactive: growth inhibition [1] 2.8% | growth inhibition [2] 2.67% | viability increase [3] -5.15% | viability [4] 68.1% | viability [5] 63% | inhibition [6] -0.49% | RAM network inhibition [7] 3.78%

CCN1CCN(CC(=O)NC2CCCCC2)C(=O)C1=O
inactive: growth inhibition [1] -14.6% | growth inhibition [2] -12.4% | viability increase [3] -0.83% | viability [4] 96.1% | viability [5] 96.3% | inhibition [6] 0.89% | RAM network inhibition [7] 2.42%

O=C(COc1ccccc1F)c1ccc(O)cc1O
inactive: growth inhibition [1] -0.53% | growth inhibition [2] 3.7% | viability increase [3] 1.2% | viability [4] 101% | viability [5] 106% | inhibition [6] 0.25% | RAM network inhibition [7] -1.69%

CCCSC1=N/C(=C\c2ccsc2)C(=O)S1
inactive: growth inhibition [1] -10.5% | growth inhibition [2] -3.12% | viability increase [3] -0.76% | viability [4] 95.1% | viability [5] 99.2% | inhibition [6] 0.72% | RAM network inhibition [7] 9.91%

Cc1ccc(Cn2c3ccccc3c3cn[nH]c(=O)c32)cc1
inactive: growth inhibition [1] -15.7% | growth inhibition [2] -24.6% | viability increase [3] -3.48% | viability [4] 101% | viability [5] 91.1% | inhibition [6] 2.17% | RAM network inhibition [7] 3.88%

CC(=O)c1cccc(NC(=O)N2CCCC2C(=O)NCc2ccccc2)c1 (configuration not stated)
inactive: growth inhibition [1] -6.55% | growth inhibition [2] -11.5% | viability increase [3] -1.13% | viability [4] 104% | viability [5] 100% | inhibition [6] 0.87% | RAM network inhibition [7] 1.46%
